Assay outcomes as filed in PubChem BioAssay.
Runt-SMMHC FRET: blocks binding of human RUNX1 Runt domain to CBFb-SMMHC. inhibition, % at 20 µM. 220,000 compounds, 0.74% hits. AID 1434. Q01196+Q13951. Cerulean-Runt/Venus-CBFb-SMMHC FRET ratio 530/480, 1 h;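 active means mean inhibition across duplicate retests at 20 µM reaching about 50%, limit read from the data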;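 further: 0% = DMSO wells and 100% = wells with excess untagged CBFb-SMMHC; inhibitors lower the FRET ratio by blocking Runt binding to CBFb-SMMHC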
EBV gp42 inh: EBV gp42 inhibition; AID 1085; inhibition, % (tested at 21.74 µM); 220,000 compounds, 0.42% hits; Fluorescence polarization binding assay, mP read-out; Q1HVG2
Runt-CBFb FRET: inhibitors of human RUNX1 Runt domain binding to CBFb; Q01196+Q13951; Cerulean-Runt/Venus-CBFb FRET ratio 530/480, 1 h; inhibition, % at 20 µM; 220,000 compounds, 0.46% hits; AID 1496;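 active means inhibition over about 50% at 20 µM in the single-dose screen, limit read from the data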;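 further: 0% = DMSO wells and 100% = excess unlabeled CBFb competitor control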
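test system = Cerulean-Runt domain fusion protein, energy donor | probe or stimulus = Venus-CBFb binding partner, 100 nM | incubation = two 1 h room-temperature incubations shielded from light | detection = fluorescence energy transfer, 422 nm excitation, 530/480 nm emission | measure = loss of energy transfer signal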
MEX-5 binding: C. elegans MEX-5 TCR-2 RNA binding activity; Q9XUB2; MEX-5/FITC-TCR2 RNA binding, fluorescence polarization; stronger effect = lower value; activity score (negative = inhibition of binding), % at 10 µM; 300,000 compounds, 0.38% hits;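 active means inhibition past about -25% in most replicates, and total fluorescence under double the plate's negative control median, limit read from the data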;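 further: 0% = DMSO and -100% = 5 µM competing unlabeled TCR2 RNA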
RanGTP-Impb inh: disruptors of Ran-importin-beta complex formation – biochemical, FRET, CFP-Ran, YFP-importin-beta, homogeneous, primary screen | cell-free CFP-Ran/YFP-importin-beta FRET ratio | inhibition, % (concentration not given with the values) | 300,000 compounds, 1.1% hits;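 active means more than half of the replicate wells show a fall in the fluorescence ratio signal beyond about 16%, limit read from the data, passing the limit was not always enough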;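 further: 0% = DMSO wells and 100% = Ran loaded with GDP instead of GTP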
PKD1 inh: inhibitors of human PKD1 kinase; 200,000 compounds, 0.056% hits; inhibition, % (no concentration beside the values); PKD1 kinase fluorescence polarization assay
Target sequence (Q15139 whole entry, looked up): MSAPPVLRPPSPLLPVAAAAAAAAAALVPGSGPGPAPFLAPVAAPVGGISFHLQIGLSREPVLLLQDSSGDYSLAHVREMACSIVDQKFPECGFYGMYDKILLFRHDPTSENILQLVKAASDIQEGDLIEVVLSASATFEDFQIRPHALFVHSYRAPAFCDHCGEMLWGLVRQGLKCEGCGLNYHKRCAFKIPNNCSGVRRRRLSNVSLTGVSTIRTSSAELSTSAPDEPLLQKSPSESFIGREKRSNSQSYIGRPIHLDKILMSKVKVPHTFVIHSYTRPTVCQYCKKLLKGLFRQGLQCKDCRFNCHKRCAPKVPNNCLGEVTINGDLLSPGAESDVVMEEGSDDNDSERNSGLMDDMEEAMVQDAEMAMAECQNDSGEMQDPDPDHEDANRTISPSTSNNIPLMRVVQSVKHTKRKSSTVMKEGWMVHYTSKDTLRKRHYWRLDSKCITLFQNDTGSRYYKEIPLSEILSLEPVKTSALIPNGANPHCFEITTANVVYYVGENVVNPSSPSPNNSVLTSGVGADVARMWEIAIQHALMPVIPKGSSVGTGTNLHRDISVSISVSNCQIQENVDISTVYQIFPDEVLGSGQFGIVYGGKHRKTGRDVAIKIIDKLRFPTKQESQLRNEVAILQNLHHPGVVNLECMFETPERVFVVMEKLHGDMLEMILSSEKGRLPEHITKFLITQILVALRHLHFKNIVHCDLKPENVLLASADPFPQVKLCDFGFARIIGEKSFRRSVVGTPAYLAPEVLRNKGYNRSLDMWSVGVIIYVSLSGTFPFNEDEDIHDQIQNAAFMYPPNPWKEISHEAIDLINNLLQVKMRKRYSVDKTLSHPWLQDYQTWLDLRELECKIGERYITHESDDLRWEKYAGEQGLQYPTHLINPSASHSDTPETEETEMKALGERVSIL
YIC FRET counter: counter-screen YIC FRET for RanGTP-importin-beta inhibitors. IC50, µM. shares compounds with RanGTP-Impb inh. Purified YIC probe, intramolecular FRET ratio YFP/CFP. 1,000 compounds, 40% hits;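 active means fitted half-maximal inhibitory concentration no more than tenfold above the top dose tested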
An asterisk follows results filed as active; i = inactive; ? = inconclusive; · = no result shown. Most compounds without a hit are left out; they make up all but 2% or so of the library. Unless noted, no stated cut-off is given here; in the data, active means inhibition above about 50%; inactive means the rest.

SMILES | Runt-SMMHC FRET | EBV gp42 inh | Runt-CBFb FRET | MEX-5 binding | RanGTP-Impb inh | PKD1 inh | YIC FRET counter
CCOc1ccc(NC(=O)CN2C(=O)COc3ccc(Cl)cc32)cc1 | 1.1 | -7.3 | 2.8 | -1.2 | 17.6* | -9.8 | >50
CCOC(=O)c1ccc(NC(=O)c2cccc3c2C(=O)N(CC2CCCO2)C3)cc1 (stereo not drawn) | · | · | · | 3.0 | 2.9 | · | ·
Cc1[nH]c2ccccc2c1/C=C/c1nc2ccccc2c(=O)n1CCO | -10.5 | 1.6 | -44.8 | -11.6 | 16.9* | -4.1 | 9.01*
COc1ccc2ccc(=O)oc2c1 | -0.5 | -16.6 | 1.2 | 1.5 | ? | -13.2 | ·
COc1ccc(/C=C/S(=O)(=O)NCc2ccccc2)cc1OC | 4.0 | -9.6 | -1.3 | 2.8 | -1.3 | -3.9 | ·
CC(=O)c1c(N2CCN(C)CC2)nc(=S)n(-c2cc(C)ccc2C)c1C | 74.5* | -5.4 | 41.9 | -2.1 | 34.3* | -2.8 | >50
CCOC(=O)/C=C1\SCC(=O)N1CC(=O)c1ccc[nH]1 | -2.7 | -8.3 | · | -3.0 | 21.1* | -0.7 | >50
CS(=O)(=O)c1nsc2nc(=O)c(/C=C3\C=Nc4ccccc43)c(N)n12 | 73.0* | 1.5 | 29.2 | -6.1 | 25.0* | 2.5 | 20.1*
Cc1ccc(/C=C2/C(=O)c3ccc(C(=O)O)cc3C2=O)o1 | 19.4 | -14.2 | 32.0 | -26.0* | 19.4* | 0.2 | >50
COC(=O)C1=CN(c2ccc(OC)cc2)C=C(C(=O)OC)C1c1cccc(F)c1 | · | · | · | 1.3 | 17.5* | · | 7.51*
N#C/C(=C/c1cn(CC(=O)O)c2ccccc12)C(=O)NCc1ccccc1 | 3.8 | -13.2 | 4.5 | -1.1 | 22.6* | 1.7 | >50
C/C(=N\NC(=S)NCc1ccccc1)c1cccc(Br)c1 | -3.9 | -12.2 | 0.5 | 0.6 | 46.1* | -3.7 | >50
Cn1c(N/N=C/c2cc3ccccc3nc2Cl)nc2ccccc21 | -0.1 | 31.7 | 1.9 | -5.4 | 17.3* | -1.8 | i
CC(=O)c1ccc(N(C(=O)CNC(=O)c2ccco2)C(C(=O)NC2CCCC2)c2cccnc2)cc1 (stereo not drawn) | · | · | · | -0.1 | -0.1 | · | ·
CCN(CC)c1ccc(/C=C2\C(=N)N3N=C(CC(=O)N4CCOCC4)SC3=NC2=O)cc1 | · | · | · | 1.7 | -17.9 | · | ·
COc1ccc(COc2ccc(S(=O)(=O)N3CCCC3)cc2C(N)=O)cc1F | · | · | · | -1.9 | 4.8 | · | ·
COc1cc(/C=C(\C#N)C(=O)Nc2cccc(C(=O)O)c2)ccc1OCc1ccc(F)cc1 | · | · | · | 0.5 | 4.3 | · | ·
O=C(OCC(=O)N1CCCc2ccccc21)c1ccc(S(=O)(=O)C(F)F)cc1 | · | · | · | 1.4 | 2.5 | · | ·
COc1ccc(NC(=O)C2CCCC2)cn1 | -1.1 | -6.4 | -1.0 | -0.6 | -2.9 | -2.5 | ·
CCc1ccccc1NC(=O)Cn1nnc(C(=O)NCc2cccc(OC)c2)c1N | · | · | · | 1.4 | 6.4 | · | ·
COC(=O)c1cc(=O)n2c(sc3ccccc32)c1C#N | 88.1* | -25.3 | 66.3* | -15.3 | 44.8* | · | 4.11*
CCOc1ccccc1NC1=CC(=O)CC(c2ccccc2)C1 (stereo not drawn) | -8.4 | -10.2 | -2.4 | -0.5 | 24.4* | 3.1 | >50
CCOc1ccc(OCc2ccc(C(=O)N(CC)CC)cc2)cc1 | -2.7 | -4.0 | -3.4 | 1.5 | 21.1* | -4.9 | >50
CN1C2C=C3C(C#N)=C(N)C(C#N)(C#N)[C@@H](c4cccs4)C3C1CC2 (stereo partly drawn) | -13.3 | -2.3 | -2.4 | -11.3 | -4.6 | -8.3 | ·
CCN1C(=O)/C(=C/c2cnn(CC)c2C)SC1=S | 0.6 | -7.6 | -7.6 | -3.5 | -0.3 | -5.8 | ·
Cc1nc2ccccc2n1CC(=O)N1CC(=O)Nc2ccccc21 | 0.3 | -6.1 | 3.0 | -0.7 | 17.6* | -2.9 | >50
Nc1c(C(=O)Nc2ccccc2)c2nc3ccccc3nc2n1CCCN1CCOCC1 | 10.6 | -0.3 | 10.3 | 2.6 | 27.5* | · | 29.6*
O=C1NC(=O)/C(=C/C(=O)N2CCOCC2)S1 | -3.2 | -16.9 | -0.7 | 1.8 | 4.5 | 1.0 | ·
O=C(Nc1ccc(S(=O)(=O)N2CCCCC2)cc1)C1CCCO1 (stereo not drawn) | · | · | · | -5.1 | -1.0 | · | ·
N#Cc1cc2c(=O)n3ccccc3nc2n(CC2CCCO2)c1=N (stereo not drawn) | · | · | · | · | · | -9.7 | ·
